{"source": "ChEMBL document CHEMBL1121955", "about": "“Cardenolide analogues. 14. Synthesis and biological activity of glucosides of C17 beta-modified derivatives of digitoxigenin” (J Med Chem, 1982)", "key": {"[1]": {"organism": "Cavia porcellus", "experiment": "The dose producing 75% increase in contractility in guinea pig atria", "assay_type": "functional", "how_it_was_run": "(§1)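 Isolated guinea pig left atria were equilibrated 1 h, set to 1 g resting tension, and paced with 10-ms rectangular pulses at 90/min, 20% above threshold (minimum 5 V). Cumulative doses in propylene glycol/water (7:3) were added at 30-min intervals or 5 min after maximum effect. Isometric force change was referenced to control atria. At least nine replicate curves were fitted, and ΔF75 was read from the pooled fitted curve.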"}, "[2]": {"organism": "Cavia porcellus", "experiment": "Binding affinity against digitalis receptor was determined relative to digitoxigenin"}, "[3]": {"organism": "Cavia porcellus", "experiment": "The dose producing 75% increase in contractility in guinea pig atria"}, "[4]": {"organism": "Cavia porcellus", "experiment": "Relative potency of compound to Digitalis receptor was determined to that of digitoxigenin; Inactive"}, "[5]": {"organism": "Cavia porcellus", "experiment": "The dose producing 75% increase in contractility in guinea pig atria; Inactive", "assay_type": "functional", "how_it_was_run": "as §1"}}, "note": "Active and inactive are the calls of the source."}
{"smiles": "CC(C)OC(=O)/C=C/[C@H]1CC[C@@]2(O)[C@@H]3CC[C@H]4C[C@@H](O[C@@H]5O[C@H](CO)[C@@H](O)[C@H](O)[C@H]5O)CC[C@]4(C)[C@H]3CC[C@]12C", "values": [{"measurement": "Delta F75", "setting": "[1]", "result": "1.5e-05", "unit": "M l-1"}]}
{"smiles": "CC(=O)/C=C/[C@H]1CC[C@]2(O)[C@@H]3CCC4C[C@@H](O)CC[C@]4(C)[C@H]3CC[C@]12C", "note": "(some centres not stated)", "values": [{"measurement": "Delta F75", "setting": "[1]", "result": "5.6e-06", "unit": "M l-1"}]}
{"smiles": "C[C@]12CC[C@H](O[C@@H]3O[C@H](CO)[C@@H](O)[C@H](O)[C@H]3O)C[C@@H]1CC[C@@H]1[C@@H]2CC[C@]2(C)[C@@H](/C=C/C#N)CC[C@@]12O", "values": [{"measurement": "Delta F75", "setting": "[1]", "result": "6.9e-07", "unit": "M l-1"}]}
{"smiles": "C[C@H]1O[C@@H](O[C@H]2[C@@H](O)C[C@H](O[C@H]3[C@@H](O)C[C@H](O[C@H]4CC[C@@]5(C)[C@H](CC[C@@H]6[C@@H]5C[C@@H](O)[C@]5(C)[C@@H](C7=CC(=O)OC7)CC[C@]65O)C4)O[C@@H]3C)O[C@@H]2C)C[C@H](O)[C@@H]1O", "note": "[DIGOXIN]", "values": [{"measurement": "Delta F75", "setting": "[1]", "result": "6.6e-07", "unit": "M l-1"}]}
{"smiles": "C[C@]12CC[C@H](O)C[C@H]1CC[C@@H]1[C@@H]2CC[C@]2(C)[C@@H](C3=CC(=O)OC3)CC[C@]12O", "note": "[DIGITOXIGENIN]", "values": [{"measurement": "Relative potency", "setting": "[2]", "result": 1}, {"measurement": "Delta F75", "setting": "[3]", "result": "1.1e-06", "unit": "M l-1"}]}
{"smiles": "CCCOC(=O)/C=C/[C@H]1CC[C@@]2(O)[C@@H]3CC[C@H]4C[C@@H](O[C@@H]5O[C@H](CO)[C@@H](O)[C@H](O)[C@H]5O)CC[C@]4(C)[C@H]3CC[C@]12C", "values": [{"measurement": "Delta F75", "setting": "[1]", "result": "1.1e-05", "unit": "M l-1"}]}
{"smiles": "COC(=O)/C=C/[C@H]1CC[C@@]2(O)[C@@H]3CC[C@H]4C[C@@H](O[C@@H]5O[C@H](CO)[C@@H](O)[C@H](O)[C@H]5O)CC[C@]4(C)[C@H]3CC[C@]12C", "values": [{"measurement": "Delta F75", "setting": "[1]", "result": "1.5e-06", "unit": "M l-1"}]}
{"smiles": "C[C@]12CC[C@H](O)CC1CC[C@@H]1[C@@H]2CC[C@]2(C)[C@@H](/C=C/C#N)CC[C@]12O", "note": "(some centres not stated)", "values": [{"measurement": "Relative potency", "setting": "[2]", "result": 0.69}, {"measurement": "Delta F75", "setting": "[1]", "result": "1.6e-06", "unit": "M l-1"}]}
{"smiles": "CCCCOC(=O)/C=C/[C@H]1CC[C@@]2(O)[C@@H]3CC[C@H]4C[C@@H](O[C@@H]5O[C@H](CO)[C@@H](O)[C@H](O)[C@H]5O)CC[C@]4(C)[C@H]3CC[C@]12C", "values": [{"measurement": "Delta F75", "setting": "[1]", "result": "6.9e-05", "unit": "M l-1"}]}
{"smiles": "C[C@]12CC[C@H](O)C[C@H]1CC[C@@H]1[C@@H]2CC[C@]2(C)[C@@H](/C=C/C(N)=O)CC[C@]12O", "values": [{"measurement": "Relative potency", "setting": "[2]", "result": "< 0.01"}, {"measurement": "Delta F75", "setting": "[1]", "result": "<20", "unit": "M l-1"}]}
{"smiles": "C[C@@H]1O[C@@H](O[C@H]2C[C@@H](O)[C@]3(CO)[C@H]4[C@H](O)C[C@]5(C)[C@@H](C6=CC(=O)OC6)CC[C@]5(O)[C@@H]4CC[C@]3(O)C2)[C@H](O)[C@H](O)[C@H]1O", "note": "[OUABAIN]", "values": [{"measurement": "Delta F75", "setting": "[3]", "result": "2.9e-07", "unit": "M l-1"}]}
{"smiles": "C[C@]12CC[C@H](O)CC1CC[C@@H]1[C@@H]2CC[C@]2(C)[C@@H](/C=C/C(=O)O)CC[C@]12O", "note": "(some centres not stated)", "values": [{"measurement": "Relative potency", "setting": "[4]", "result": "inactive"}, {"measurement": "Delta F75", "setting": "[5]", "result": "inactive"}]}
{"smiles": "CC(=O)/C=C/[C@H]1CC[C@@]2(O)[C@@H]3CC[C@H]4C[C@@H](O[C@@H]5O[C@H](CO)[C@@H](O)[C@H](O)[C@H]5O)CC[C@]4(C)[C@H]3CC[C@]12C", "values": [{"measurement": "Delta F75", "setting": "[1]", "result": "3.1e-06", "unit": "M l-1"}]}
{"smiles": "CCOC(=O)/C=C/[C@H]1CC[C@@]2(O)[C@@H]3CC[C@H]4C[C@@H](O[C@@H]5O[C@H](CO)[C@@H](O)[C@H](O)[C@H]5O)CC[C@]4(C)[C@H]3CC[C@]12C", "values": [{"measurement": "Delta F75", "setting": "[1]", "result": "6.2e-06", "unit": "M l-1"}]}
{"smiles": "C[C@H]1O[C@@H](O[C@H]2[C@@H](O)C[C@H](O[C@H]3[C@@H](O)C[C@H](O[C@H]4CC[C@@]5(C)[C@H](CC[C@@H]6[C@@H]5CC[C@]5(C)[C@@H](C7=CC(=O)OC7)CC[C@]65O)C4)O[C@@H]3C)O[C@@H]2C)C[C@H](O)[C@@H]1O", "note": "[DIGITOXIN]", "values": [{"measurement": "Delta F75", "setting": "[1]", "result": "1.6e-07", "unit": "M l-1"}]}
{"smiles": "COC(=O)/C=C/[C@H]1CC[C@]2(O)[C@@H]3CCC4C[C@@H](O)CC[C@]4(C)[C@H]3CC[C@]12C", "note": "(some centres not stated)", "values": [{"measurement": "Relative potency", "setting": "[2]", "result": 0.29}, {"measurement": "Delta F75", "setting": "[1]", "result": "3.8e-06", "unit": "M l-1"}]}
{"smiles": "CC(C)COC(=O)/C=C/[C@H]1CC[C@@]2(O)[C@@H]3CC[C@H]4C[C@@H](O[C@@H]5O[C@H](CO)[C@@H](O)[C@H](O)[C@H]5O)CC[C@]4(C)[C@H]3CC[C@]12C", "values": [{"measurement": "Delta F75", "setting": "[1]", "result": "6.3e-05", "unit": "M l-1"}]}
